Experimental findings from ChEMBL document CHEMBL1157410, “7-aryl 1,5-dihydro-benzo[e][1,4]oxazepin-2-ones and analogs as non-steroidal progesterone receptor antagonists” (Bioorg Med Chem, 2008) are described below.

Test [1] concerns the target T1, Progesterone receptor (Homo sapiens, UniProt P06401).
T1 sequence (P06401 whole entry): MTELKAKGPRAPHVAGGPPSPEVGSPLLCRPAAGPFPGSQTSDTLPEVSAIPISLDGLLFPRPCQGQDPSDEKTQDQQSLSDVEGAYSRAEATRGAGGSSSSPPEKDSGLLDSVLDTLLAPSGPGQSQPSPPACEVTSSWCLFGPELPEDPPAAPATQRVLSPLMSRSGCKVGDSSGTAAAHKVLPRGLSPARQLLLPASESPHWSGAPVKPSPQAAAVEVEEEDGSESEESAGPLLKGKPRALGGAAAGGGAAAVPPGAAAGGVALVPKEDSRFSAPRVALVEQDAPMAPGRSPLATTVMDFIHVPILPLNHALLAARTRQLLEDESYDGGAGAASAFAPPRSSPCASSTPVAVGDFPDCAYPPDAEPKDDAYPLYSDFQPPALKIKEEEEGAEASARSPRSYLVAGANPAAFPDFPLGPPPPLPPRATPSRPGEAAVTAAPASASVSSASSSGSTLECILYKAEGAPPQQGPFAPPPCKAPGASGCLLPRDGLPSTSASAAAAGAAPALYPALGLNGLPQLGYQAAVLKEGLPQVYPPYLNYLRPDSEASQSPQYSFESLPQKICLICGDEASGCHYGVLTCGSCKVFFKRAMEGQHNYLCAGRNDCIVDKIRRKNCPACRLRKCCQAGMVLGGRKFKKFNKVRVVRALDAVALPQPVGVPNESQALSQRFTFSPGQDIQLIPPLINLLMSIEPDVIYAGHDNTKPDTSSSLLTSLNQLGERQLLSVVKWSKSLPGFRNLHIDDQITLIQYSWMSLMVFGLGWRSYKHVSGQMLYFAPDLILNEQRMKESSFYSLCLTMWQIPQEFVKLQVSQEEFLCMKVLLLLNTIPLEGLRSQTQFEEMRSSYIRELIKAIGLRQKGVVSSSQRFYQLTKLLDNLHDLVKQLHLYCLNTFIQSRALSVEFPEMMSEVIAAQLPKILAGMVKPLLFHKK
Nature of the test: Inhibition of progesterone receptor mediated progesterone-induced alkaline phosphatase activity in human T47D cells. The format is cell-based.

In test [2] the target is T1, Progesterone receptor. The test can be described thus: Agonist activity at progesterone receptor assessed as alkaline phosphatase activity in human T47D cells.
For test [3], the target named is T2, Mineralocorticoid receptor (Homo sapiens) (UniProt P08235).
T2 sequence (whole entry): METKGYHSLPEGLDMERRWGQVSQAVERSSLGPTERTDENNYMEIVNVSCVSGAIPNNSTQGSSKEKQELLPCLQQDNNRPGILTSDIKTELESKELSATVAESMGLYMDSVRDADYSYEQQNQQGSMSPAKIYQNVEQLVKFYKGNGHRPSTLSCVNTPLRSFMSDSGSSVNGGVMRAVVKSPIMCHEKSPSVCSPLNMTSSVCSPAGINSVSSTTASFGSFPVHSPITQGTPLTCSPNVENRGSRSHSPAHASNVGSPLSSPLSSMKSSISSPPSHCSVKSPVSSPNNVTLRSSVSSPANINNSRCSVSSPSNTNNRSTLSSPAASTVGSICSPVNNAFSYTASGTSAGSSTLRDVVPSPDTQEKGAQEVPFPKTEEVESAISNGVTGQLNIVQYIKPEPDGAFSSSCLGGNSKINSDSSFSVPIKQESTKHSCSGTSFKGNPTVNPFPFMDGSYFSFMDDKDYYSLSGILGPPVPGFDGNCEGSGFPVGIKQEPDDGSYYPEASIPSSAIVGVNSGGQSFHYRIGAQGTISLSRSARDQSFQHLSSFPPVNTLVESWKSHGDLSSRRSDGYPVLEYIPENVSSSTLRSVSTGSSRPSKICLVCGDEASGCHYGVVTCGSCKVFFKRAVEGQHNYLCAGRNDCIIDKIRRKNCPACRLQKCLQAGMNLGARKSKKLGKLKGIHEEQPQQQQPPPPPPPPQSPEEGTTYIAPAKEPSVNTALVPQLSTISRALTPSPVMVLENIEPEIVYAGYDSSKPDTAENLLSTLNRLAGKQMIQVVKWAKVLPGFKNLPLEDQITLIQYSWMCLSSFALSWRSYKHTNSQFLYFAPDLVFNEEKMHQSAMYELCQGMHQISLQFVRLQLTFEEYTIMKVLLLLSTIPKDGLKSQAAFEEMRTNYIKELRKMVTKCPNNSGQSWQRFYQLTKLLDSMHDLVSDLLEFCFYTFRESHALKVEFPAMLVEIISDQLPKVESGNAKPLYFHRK
The test can be described thus: Antagonist activity at cloned mineralocorticoid receptor-ligand binding domain expressed in african green monkey COS7 cells by GAL4 luciferase reporter assay. The note with it: COS-7; concentration not given here. The format is cell-based. In outline: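 GAL4 DNA-binding domain fused to receptor ligand-binding domain, one-hybrid format. LBD fusion and GAL4_UAS (5 copies, E1b minimal TATA) luciferase reporter plasmids, 50 ng/well each, transfected 16 h into COS-7 cells. Cells grown in phenol red-free DMEM with 10% charcoal/dextran-treated FBS. Compound exposure 20 h, then luciferase read on lysates. Mean of at least duplicate determinations.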
Background: A reporter such as luciferase makes a cellular process visible.

As a reminder, the IC50 is the point on the concentration scale where inhibition reaches its midpoint. `CC(C)C1(c2cccs2)OCC(=S)Nc2ccc(-c3cc(F)cc(C#N)c3)cc21` (stereo not given) had an IC50 at Progesterone receptor [1] of 78.2 nM.

For the molecule `O=C1COC(c2cccs2)(c2cccs2)c2cc(-c3ccc(F)c(Cl)c3)ccc2N1`, at Progesterone receptor [1], the IC50 worked out at 65.2 nM.

For `CC(C)C1(c2cccs2)OCC(=O)Nc2ccc(-c3ccc(F)c(Cl)c3)cc21` (stereo not given), 366 nM corresponded to half-maximal inhibition at Progesterone receptor [1] (IC50).

With `CC1(C)OCC(=O)Nc2ccc(-c3ccc(F)c(F)c3)cc21`, the IC50 at Progesterone receptor [1] was 29.3 nM.

With `O=C1COC(c2ccccc2)(c2ccccc2)c2cc(-c3ccc(F)c(Cl)c3)ccc2N1`, half-maximal inhibition on Progesterone receptor [1] (IC50) was put at 88 nM.

Molecule `CC1(C)OCC(=O)Nc2ccc(-c3cc(F)cc(Cl)c3)cc21` came in with an IC50 on Progesterone receptor [1] of 15 nM.

Molecule `CCC1(c2cccs2)OCC(=O)Nc2ccc(-c3ccc(F)c(Cl)c3)cc21` (stereo not given) came in with an IC50 on Progesterone receptor [1] of 208 nM.

On Progesterone receptor [1], `CC1=NCC(=O)Nc2ccc(-c3ccc(F)c(Cl)c3)cc21` gave an IC50 of 677 nM.

In the case of `O=C1COC(c2ccco2)(C(F)(F)C(F)(F)F)c2cc(-c3ccc(F)c(Cl)c3)ccc2N1` (stereo not given), half-maximal inhibition against Progesterone receptor [1] (IC50) was put at 82.4 nM.

Regarding `O=C1COC(c2ccc(Cl)s2)(c2ccc(Cl)s2)c2cc(-c3ccc(F)c(Cl)c3)ccc2N1`, the midpoint of inhibition against Progesterone receptor [1], the IC50, lay at 1000 nM.

As to `CCCC1(c2cccs2)OCC(=O)Nc2ccc(-c3ccc(F)c(Cl)c3)cc21` (stereo not given), the IC50 on Progesterone receptor [1] is 349 nM.

The EC50 is the concentration that produces a half-maximal response. On to `CC1(C)OCC(=S)Nc2ccc(-c3cc(F)cc(F)c3)cc21`, for which, on Progesterone receptor [2] (read-out: EC50), the EC50 stood at 35.8 nM.

On Progesterone receptor [1], `CCC1(c2ccco2)OCC(=O)Nc2ccc(-c3ccc(F)c(Cl)c3)cc21` (stereo not given) came in with an IC50 of 62.5 nM.

On Progesterone receptor [1], `N#Cc1cc(F)cc(-c2ccc3c(c2)C(c2ccc(Cl)s2)(c2ccc(Cl)s2)OCC(=O)N3)c1` gave an IC50 of 1000 nM.

With `CC1(C)OCC(=O)Nc2ccc(-c3ccccc3F)cc21`, the half-maximal inhibitory concentration (IC50) at Progesterone receptor [1] came out at 62.1 nM.

The inhibition is how much of the control response was suppressed. As to `CC#C[C@]1(O)CC[C@H]2[C@@H]3CCC4=CC(=O)CCC4=C3[C@@H](c3ccc(N(C)C)cc3)C[C@@]21C`, the inhibition in test [3] amounted to 96%.

In the case of `CC1(C)OC(=O)Nc2ccc(-c3cc(F)cc(C#N)c3)cc21`, at Progesterone receptor [2], the EC50 came to 90 nM.

Consider `CCC1(c2ccsc2)OCC(=O)Nc2ccc(-c3ccc(F)c(Cl)c3)cc21` (stereo not given), for which half-maximal inhibition on Progesterone receptor [1] (IC50) was put at 117 nM.

Take `CCC1(c2cccs2)OCC(=O)Nc2ccc(-c3cc(F)cc(C#N)c3)cc21` (stereo not given): at Progesterone receptor [1], the IC50 is 100 nM.

As to `CC1(C)OCC(=O)Nc2ccc(-c3cc(Cl)cc(C#N)c3)cc21`, it took 34.6 nM to reach half-maximal inhibition at Progesterone receptor [1] (IC50).

As to `CCC1(c2cccs2)OCC(=O)Nc2ccc(-c3csc(C#N)c3)cc21` (stereo not given), the IC50 at Progesterone receptor [1] stood at 108 nM.

At Progesterone receptor [1], `CC(C)C1(c2cccs2)OCC(=O)Nc2ccc(-c3cc(F)cc(C#N)c3)cc21` (stereo not given) came in with an IC50 of 138 nM.

With `N#Cc1cc(F)cc(-c2ccc3c(c2)C(c2cccs2)(c2cccs2)OCC(=O)N3)c1`, the IC50 on Progesterone receptor [1] was determined as 26.6 nM.

`CC1(C)OCC(=O)Nc2ccc(-c3cccc(F)c3F)cc21` gave an IC50 against Progesterone receptor [1] of 15.7 nM.

As for `CC1(C)OCC(=O)Nc2ccc(-c3ccc(F)c(Cl)c3)cc21`, the IC50 against Progesterone receptor [1] was 30.1 nM.

Molecule `CC1(c2cccs2)OCC(=O)Nc2ccc(-c3ccc(F)c(Cl)c3)cc21` (stereo not given) had an IC50 against Progesterone receptor [1] of 65.5 nM.

In turn, `CC1(C)OCC(=O)Nc2ccc(-c3cccc(F)c3)cc21` registered an IC50 against Progesterone receptor [1] of 14.9 nM.

At Progesterone receptor [1], `O=C1COC(c2ccco2)(c2ccco2)c2cc(-c3ccc(F)c(Cl)c3)ccc2N1` registered an IC50 of 22.5 nM.

The molecule `CN1CC(=O)Nc2ccc(-c3ccc(F)c(Cl)c3)cc2C1(C)C` registered an IC50 at Progesterone receptor [1] of 105 nM.

The molecule `CC1(C)OCC(=O)Nc2ccc(-c3cc(Cl)cc(Cl)c3)cc21` came in with an IC50 against Progesterone receptor [1] of 29.1 nM.

Turning to `CC1(C)OCC(=O)Nc2ccc(-c3cc(F)cc(F)c3)cc21`, on Progesterone receptor [1], half-maximal inhibition (IC50) required 30 nM.

`CCC1(c2ccsc2)OCC(=O)Nc2ccc(-c3cc(F)cc(C#N)c3)cc21` (stereo not given) yielded an IC50 against Progesterone receptor [1] of 59.2 nM.

At Progesterone receptor [1], `CCC1(c2ccco2)OCC(=O)Nc2ccc(-c3coc(C#N)c3)cc21` (stereo not given) returned an IC50 of 29.9 nM.

`N#Cc1cc(F)cc(-c2ccc3c(c2)C(c2ccco2)(C(F)(F)C(F)(F)F)OCC(=O)N3)c1` (stereo not given): it took 34.1 nM to reach half-maximal inhibition on Progesterone receptor [1] (IC50).

`CC1(C)OCC(=O)Nc2ccc(-c3ccc(F)cc3)cc21` came in with an IC50 at Progesterone receptor [1] of 100 nM.
